{"source": "paper PMC5939375", "about": "(Biochemistry, 2016)", "key": {"[1]": {"target": "T1, reduced WT FDTS (Thermotoga maritima, UniProt Q9WYT0)", "T1 sequence (Q9WYT0 1-220)": "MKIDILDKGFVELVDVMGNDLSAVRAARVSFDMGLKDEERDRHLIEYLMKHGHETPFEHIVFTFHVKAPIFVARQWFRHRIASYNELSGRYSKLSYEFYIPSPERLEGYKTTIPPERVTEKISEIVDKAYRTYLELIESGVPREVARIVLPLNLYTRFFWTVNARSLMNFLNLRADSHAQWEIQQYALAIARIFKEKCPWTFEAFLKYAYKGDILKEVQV", "conditions": "cited from earlier work"}, "[2]": {"target": "T2, WT FDTS (Thermotoga maritima, UniProt Q9WYT0)", "assay": "Spectrophotometric titration of oxidized WT FDTS with ligand", "format": "binding"}, "[3]": {"target": "T1, reduced WT FDTS", "assay": "Reactivity of dUMP analogs with reduced FDTS in the presence of CH2THF", "format": "biochemical", "conditions": "anaerobic, 0.1 M Tris-HCl pH 8 at 25 °C; 200 μM CH2THF; 10 mM dU or 200 μM dUMS; over four hours", "in_short": "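Recombinant T. maritima WT enzyme, purified, converted to apo-protein with concentrated NaCl, and reconstituted with exogenous FAD after desalting. Run in anaerobic cuvettes in 0.1 M Tris-HCl, pH 8, 25 °C. To reduced enzyme, CH2THF (200 μM final) was added first, then test compound (final concentration as listed). Flavin spectra were followed by scanning spectrophotometry. The mixture was afterwards analysed by HPLC for 2′-deoxythymidine-5′-monosulfate.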"}, "[4]": {"target": "T3, R90A FDTS (Thermotoga maritima, UniProt Q9WYT0, R90A)", "T3 sequence (Q9WYT0 whole entry R90A)": "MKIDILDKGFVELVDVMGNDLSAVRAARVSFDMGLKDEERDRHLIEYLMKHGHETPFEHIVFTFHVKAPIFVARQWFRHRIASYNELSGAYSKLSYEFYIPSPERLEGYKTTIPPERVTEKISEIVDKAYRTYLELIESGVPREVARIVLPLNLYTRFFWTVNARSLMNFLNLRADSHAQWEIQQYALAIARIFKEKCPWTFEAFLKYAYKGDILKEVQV", "assay": "Spectrophotometric titration of R90A FDTS with ligand", "format": "binding"}, "[5]": {"target": "T4, R174A FDTS (Thermotoga maritima, UniProt Q9WYT0, R174A)", "T4 sequence (Q9WYT0 whole entry R174A)": "as the sequence (Q9WYT0 whole entry R90A) above, with A90R, R174A counted along it", "assay": "Spectrophotometric titration of R174A FDTS with ligand", "format": "binding"}, "[6]": {"target": "T2, WT FDTS"}, "[7]": {"conditions": "cited from earlier work"}, "[8]": {"target": "T3, R90A FDTS", "conditions": "R90A variant; oxidative half-reaction with dUMP and CH2THF; cited from earlier work"}, "[9]": {"target": "T4, R174A FDTS", "conditions": "R174A variant; oxidative half-reaction with dUMP and CH2THF; cited from earlier work"}}, "note": "Entries after “also recorded” stand apart in the source; their conditions may differ.", "data": [{"smiles": "O=c1[nH]c(=O)n([C@H]2C[C@H](O)[C@@H](COP(=O)(O)O)O2)cc1F", "note": "[5F-dUMP, 5-fluoro-2′-deoxyuridine-5′-monophosphate]", "values": [{"measurement": "oxidation of reduced FDTS in the presence of CH2THF", "setting": "[1]", "value": "cannot oxidize reduced FDTS"}]}, {"smiles": "O=c1ccn([C@H]2C[C@H](O)[C@@H](CO)O2)c(=O)[nH]1", "note": "[dU, 2′-Deoxyuridine]", "values": [{"measurement": "loss of binding energy", "setting": "[2]; dU binding to WT FDTS vs dUMP", "value": "~ 5.2 kcal/mol"}, {"measurement": "oxidation of reduced FDTS flavin in the presence of CH2THF", "setting": "[3]", "value": "failed to oxidize reduced WT FDTS; also recorded: neither dU nor dUMS cause oxidation of the reduced flavin; also recorded: No oxidation of the flavin occurred"}]}, {"smiles": "O=c1ccn([C@H]2C[C@H](O)[C@@H](COP(=O)(O)O)O2)c(=O)[nH]1", "note": "[dUMP, 2′-deoxyuridine-5′-monophosphate]", "values": [{"measurement": "Kd", "setting": "[2]; Kd, WT FDTS, 0.1 M Tris-HCl, pH 8 at 25 °C, estimate from fitting to Eq. 1", "value": "~0.03", "unit": "µM"}, {"measurement": "Kd", "setting": "[4]", "value": "14 ± 2", "unit": "µM"}, {"measurement": "loss of binding energy", "setting": "[4]; dUMP binding to R90A FDTS vs WT", "value": "~ 4.0 kcal/mol"}, {"measurement": "Kd", "setting": "[5]", "value": "109 ± 6", "unit": "µM"}, {"measurement": "loss of binding energy", "setting": "[5]; dUMP binding to R174A FDTS vs WT", "value": "~ 5.4 kcal/mol"}, {"measurement": "pKa of N3 of dUMP bound to FDTS", "setting": "[6]; bound to WT FDTS, by the interaction of R174", "value": "below 8"}, {"measurement": "stabilization of the N3 anion of bound dUMP by R174", "setting": "[6]; fully ionized at pH 8", "value": "at least 2.8 kcal mol^−1"}, {"measurement": "pKa for N3 of dUMP", "setting": "[7]; aqueous solution", "value": 9.3}, {"measurement": "pKa of anionic phosphate oxygen of dUMP", "setting": "[7]; phosphate oxygen, reference not given", "value": "about 7"}, {"measurement": "rate constant for flavin oxidation, fold smaller than wild-type FDTS", "setting": "[8]", "value": 8, "unit": "fold"}, {"measurement": "rate constant for flavin oxidation, fold smaller than wild-type FDTS", "setting": "[9]", "value": 3000, "unit": "fold"}]}, {"smiles": "O=c1ccn([C@H]2C[C@H](O)[C@@H](COS(=O)(=O)O)O2)c(=O)[nH]1", "note": "[dUMS, 2′-deoxyuridine-5′-monosulfate]", "values": [{"measurement": "oxidation of reduced FDTS flavin in the presence of CH2THF", "setting": "[3]", "value": "unable to oxidize reduced FDTS; also recorded: failed to oxidize reduced FDTS; also recorded: neither dU nor dUMS cause oxidation of the reduced flavin; also recorded: No oxidation of the flavin occurred"}]}]}
